Legend:
[1] = target: T1, 5-hydroxytryptamine receptor 1A (Rattus norvegicus, UniProt P19327); experiment: Displacement of [3H]5-HT from rat hippocampal 5-hydroxytryptamine 1A receptor with 10e-6 M ketanserin; type: tissue-based, Hippocampus
T1 sequence (P19327 whole entry): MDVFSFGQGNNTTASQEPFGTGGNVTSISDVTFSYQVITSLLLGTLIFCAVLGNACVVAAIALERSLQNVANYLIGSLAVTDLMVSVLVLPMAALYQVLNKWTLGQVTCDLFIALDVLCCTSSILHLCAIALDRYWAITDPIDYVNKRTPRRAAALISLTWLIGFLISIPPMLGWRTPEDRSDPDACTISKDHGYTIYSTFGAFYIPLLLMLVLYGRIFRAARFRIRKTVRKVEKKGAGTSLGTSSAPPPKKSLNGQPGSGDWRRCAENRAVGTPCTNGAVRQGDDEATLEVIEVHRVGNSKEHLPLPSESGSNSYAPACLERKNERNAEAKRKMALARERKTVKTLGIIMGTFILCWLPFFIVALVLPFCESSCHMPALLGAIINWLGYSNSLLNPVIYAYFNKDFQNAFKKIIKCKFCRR
Method in brief: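 Rat hippocampal membranes, preincubated 15 min at 37 °C in 50 mM Tris-HCl pH 7.6. Assay buffer was 50 mM Tris-HCl with 4 mM CaCl2, 5.7 mM ascorbic acid and […], pH 7.6. Used 20 nM [3H]5-HT, 15 min at 37 °C, then filtration. IC50 from 2–3 experiments in triplicate (6–9 concentrations); Ki by Cheng–Prusoff.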

[2] = target: Sigma non-opioid intracellular receptor 1 (Rattus norvegicus, UniProt Q9R0C9); experiment: Inhibitory activity against Sigma opioid receptor type 1 isolated from whole rat membranes using [3H](+)-pentazocine as radioligand.
Sequence of Sigma non-opioid intracellular receptor 1 (Q9R0C9 whole entry): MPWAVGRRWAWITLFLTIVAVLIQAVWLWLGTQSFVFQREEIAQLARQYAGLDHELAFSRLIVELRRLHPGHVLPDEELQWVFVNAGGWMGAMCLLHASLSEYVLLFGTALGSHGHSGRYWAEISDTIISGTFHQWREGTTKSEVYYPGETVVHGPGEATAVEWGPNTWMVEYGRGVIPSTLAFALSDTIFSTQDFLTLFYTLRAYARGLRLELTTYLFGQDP
Method in brief: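 Membranes came from male Sprague–Dawley rat whole brain minus cerebellum and pons-medulla, in 50 mM Tris-HCl pH 7.8, washed four times. Incubated with [3H]-(+)-pentazocine 120 min at 25 °C, then filtered on polyethylenimine-soaked filters. Nonspecific binding was set with 10 µM haloperidol. IC50 from 2–3 experiments in triplicate (6–9 concentrations); Ki by Cheng–Prusoff.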

[3] = Selectivity for 5-hydroxytryptamine 1A and sigma receptors; parameters: reference not given here
[4] = species: Cavia porcellus; experiment: Selectivity for PCP and sigma receptors

SMILES | Ki [1] | Ki [2] | Selectivity [3] | Selectivity [4]
COc1cccc2c1CCCC2CCCCN1CCN(C2=NCCCC2)CC1 (stereo unspecified) | 37.1 nM | 396 nM |  | 
COc1cccc2c1CCCC2CCCN1CCN(Cc2ccccc2)CC1 (stereo unspecified) | 3.6 nM | 25.7 nM |  | 
C1=C(CCCN2CCN(Cc3ccccc3)CC2)c2ccccc2CC1 | 214 nM |  |  | 
COc1cccc2c1CCCC2CCCNCCCc1ccccc1 (stereo unspecified) | 4.4 nM |  |  | 
c1ccc2c(c1)CCCC2CCCN1CCN(C2=NCCCC2)CC1 (stereo unspecified) | 44.2 nM | 111 nM | 1 | 
COc1ccc2c(c1)C(CCCN1CCN(C3=NCCCC3)CC1)CCC2 (stereo unspecified) | 414 nM |  | 14 | 
COc1cccc2c1CCCC2CCCN1CCNCC1 (stereo unspecified) | > 1430 nM |  |  | 
COc1cccc2c1CCCC2CCCNCCc1ccccc1 (stereo unspecified) | 31.4 nM |  |  | 
COc1cccc2c1CCCC2CCCNCCC1CCCc2ccccc21 (stereo unspecified) | 22.8 nM |  |  | 
COc1ccc2c(c1)C(CCCN1CCNCC1)CCC2 (stereo unspecified) | > 1430 nM |  |  | 
COc1cccc2c1CCCC2CCCNCCNc1ccccc1 (stereo unspecified) | 14.1 nM |  | 0.05 | 8
COc1cccc2c1CCCC2CCCN1CCN(C2CCCCC2)CC1 (stereo unspecified) | 28.6 nM | 71 nM |  | 
COc1cccc2c1CCC=C2CCCN1CCN(Cc2ccccc2)CC1 |  |  | > 10 | 

— ChEMBL document CHEMBL1129283, “New sigma and 5-HT1A receptor ligands: omega-(tetralin-1-yl)-n-alkylamine derivatives” (J Med Chem, 1996)
